Source: paper PMC8386104 (RSC Chemical Biology, 2020)
Bridge positions count the residues as written; N and C are the ends. Ends that are not written are not given here. Peptide text beside a SMILES is read from it.

How the values were obtained:
MCF7 breast cancer cells = test: Cell toxicity, resazurin, MCF7; format: cell-based, human; conditions: p53 WT, 24 h, 0.25–32 μM peptide, mean ± SD, three independent experiments
How it was run: (§1)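 5000 cells/well were exposed to serially diluted peptide (0.25–32 μM) for 24 h at 37 °C, 5% CO2. Viability was read by resazurin-to-resorufin fluorescence (ex 560, em 585 nm), with 0.1% Triton X-100 set as 100% toxicity and PBS as 0%. CC50 came from a Hill-slope saturation fit. Mean ± SD of three independent experiments on different days.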

[1] = tested on: HeLa cervical cancer cells; test: Cell toxicity, resazurin, HeLa; format: cell-based, human; conditions: cervix, p53 WT (rep), 24 h, 0.25–32 μM peptide, mean ± SD, three independent experiments
How it was run: as §1

[2] = Cell toxicity, resazurin, HEK293; format: cell-based; conditions: human, HEK293 embryonic kidney cells
How it was run: (§2)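 Peptides serially diluted (0.25–32 μM) and incubated 24 h at 37 °C, 5% CO2 with 5000 cells/well. HEK293 was grown in DMEM and HaCaT in RPMI with 2 mM L-glutamine and 10 mM sodium pyruvate, both with 10% FBS and penicillin/streptomycin. Resazurin-to-resorufin fluorescence was read at 560/585 nm. Triton X-100 (0.1%) set 100% and PBS 0% toxicity. CC50 came from Hill-fitted curves; three independent experiments.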

[3] = tested on: panel of cancerous and noncancerous cell lines, PBMCs and RBCs; test: Cytotoxic activity across the panel of cell lines; format: cell-based, human; conditions: 24 h, resazurin (RBC 1 h hemolysis)
How it was run: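 Cell lines and PBMCs (Ficoll-separated from PBS-diluted heparinized blood, PBS-washed) were read by 24 h resazurin fluorescence; PBMC data came from one experiment with three donors. RBCs were washed in PBS, then incubated at 0.25% v/v with peptide in PBS for 1 h at 37 °C. After pelleting, supernatant A415 gave hemoglobin release, with 0.1% Triton X-100 as 100% and PBS as 0%.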

[4] = Cell toxicity, resazurin, HaCaT; format: cell-based; conditions: human, HaCaT keratinocyte cells
How it was run: as §2

RBC hemolysis = format: cell-based; conditions: human, red blood cells (RBCs), 0.25% v/v
How it was run: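 Donor RBCs were pelleted (4000 rpm, 1 min) and washed three times in PBS. Peptides diluted in PBS (0.25–32 μM) were incubated with RBCs (0.25% v/v final) for 1 h at 37 °C. After pelleting, supernatant A415 gave released hemoglobin. Triton X-100 (0.1% final) set 100% and PBS 0% hemolysis. Single experiment, RBCs from three donors.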

[5] = Cell toxicity, resazurin, PBMCs; format: cell-based; conditions: human, peripheral blood mononuclear cells (PBMCs)
How it was run: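 Heparinized blood from healthy donors was diluted 1:1 with PBS, separated on Ficoll-Paque (1400 rpm, 30 min) and the interface layer washed three times in PBS. Cells (5000/well) received serially diluted peptide (0.25–32 μM) for 24 h at 37 °C, 5% CO2, then a resazurin read at 560/585 nm. Triton X-100 (0.1%) set 100%, PBS 0%. CC50 came from a Hill fit; single experiment, three donors.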

MM96L melanoma cells = test: Cell toxicity, resazurin, MM96L; format: cell-based, human; conditions: p53 WT, 24 h, 0.25–32 μM peptide, mean ± SD, three independent experiments
How it was run: as §1

MDM2 = MDM2 (Homo sapiens, UniProt Q00987); test: Fluorescence polarization competition, F-pDI:MDM2; format: binding; conditions: for IC50, inhibition of F-pDI:MDM2 interaction: fluorescence polarization, 10 nM F-pDI, 8 nM MDM2, Tris buffer, three technical replicates
[6] = Stability of peptides in human serum; format: in vitro ADME; conditions: 25% (v/v) human serum, pH 7.5
How it was run: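 Peptide (50 μM final) was held 0, 1, 2, 4, 8 and 24 h in 25% (v/v) human serum in PBS (pH 7.5). Serum proteins were precipitated with ACN containing 2% TFA. The full-length peptide peak (MS-confirmed) was quantified by RP-HPLC at 215 nm as a percentage of 0 h recovery. A PBS-only incubation served as control. Single experiment, three technical replicates.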

[7] = tested on: HCT116 colorectal cancer cells; test: Cell toxicity, resazurin, HCT116; format: cell-based, human; conditions: p53 WT, 24 h, 0.25–32 μM peptide, mean ± SD, three independent experiments
How it was run: as §1

MDMX = biological target: T1, MDMX (Homo sapiens, UniProt O15151); test: Fluorescence polarization competition, F-pDI:MDMX; format: binding; conditions: for IC50, inhibition of F-pDI:MDMX interaction: fluorescence polarization, 10 nM F-pDI, 45 nM MDMX, Tris buffer, three technical replicates
T1 sequence (O15151 1-490): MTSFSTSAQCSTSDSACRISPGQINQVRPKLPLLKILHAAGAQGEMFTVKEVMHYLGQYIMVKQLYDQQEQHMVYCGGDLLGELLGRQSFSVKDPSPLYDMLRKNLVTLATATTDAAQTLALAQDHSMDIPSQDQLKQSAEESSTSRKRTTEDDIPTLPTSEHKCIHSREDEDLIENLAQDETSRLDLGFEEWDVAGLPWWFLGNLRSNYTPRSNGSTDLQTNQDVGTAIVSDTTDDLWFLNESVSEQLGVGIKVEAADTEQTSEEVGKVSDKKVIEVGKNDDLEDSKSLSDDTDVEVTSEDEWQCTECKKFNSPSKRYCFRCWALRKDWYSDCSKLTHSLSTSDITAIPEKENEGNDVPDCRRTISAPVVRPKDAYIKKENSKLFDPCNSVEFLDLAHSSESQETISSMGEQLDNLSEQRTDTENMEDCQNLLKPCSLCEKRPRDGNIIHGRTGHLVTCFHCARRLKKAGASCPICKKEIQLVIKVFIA
How it was run: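 Competition fluorescence polarization with fluorescein-labeled pDI (p53 mimic) bound to MDMX, read at 489/515 nm. F-pDI:MDMX signal defined 0% inhibition and free F-pDI in Tris buffer 100%. Percent inhibition was taken from the change in polarization relative to F-pDI. IC50 came from Hill-fitted dose-response curves; three technical replicates.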

MM96L cells = test: Live-cell confocal microscopy, intracellular location, MM96L; format: cell-based, human; conditions: spinning disc confocal, serum-free media, 1 and 4 μM cPF4PD-A488, 6 μM PF4P_pDI-A488, 1 μM cPF4Pext_pDI-A488
How it was run: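 MM96L cells were grown in RPMI with 2 mM L-glutamine, 10 mM sodium pyruvate and 10% FBS, and plated at 16 000 per chamber-slide well overnight (37 °C, 5% CO2). Cells were washed into serum-free medium and stained with MitoTracker Red (100 nM final, 5 min). Medium was then replaced with Alexa Fluor 488-labeled peptide in serum-free medium. Cells were imaged live over time at 37 °C, 5% CO2.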

MDA-MB-231 cells [8] = test: Live-cell confocal microscopy, intracellular location, MDA-MB-231; format: cell-based, human; conditions: spinning disc confocal, serum-free media, 4 μM (sub-lethal)
MDA-MB-231 cells [9] = test: Internalization of labeled peptides, flow cytometry, MDA-MB-231; format: cell-based, human; conditions: read-out: FC50 (peptide concentration to detect fluorescence in 50% of cells), MDA-MB-231, 1 h, serum free medium, 0.06–2 μM labeled peptide, 10 000 cells, at least two independent experiments
How it was run: (§3)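 Cells were grown in DMEM with 10% FBS and seeded at 10^5 per well overnight (37 °C, 5% CO2). Serial dilutions of Alexa Fluor 488-labeled peptide in serum-free medium were added for 1 h, then cells were harvested. Flow cytometry used ex 488 nm/em 530/30 nm at 330 V, and readings were repeated after Trypan Blue quench (0.02% w/v final). % fluorescent cells was taken above the no-peptide threshold, and FC50 was fitted by Hill equation.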

MCF7 cells = test: Internalization of labeled peptides, flow cytometry, MCF7; format: cell-based, human; conditions: read-out: FC50 (peptide concentration to detect fluorescence in 50% of cells), MCF7, 1 h, serum free medium, 0.06–2 μM labeled peptide, 10 000 cells, at least two independent experiments
How it was run: as §3

p53:MDM2 = conditions: read-out: inhibition of p53:MDM2; previously reported; cited from earlier work

MDM2, sequence (Q00987 whole entry): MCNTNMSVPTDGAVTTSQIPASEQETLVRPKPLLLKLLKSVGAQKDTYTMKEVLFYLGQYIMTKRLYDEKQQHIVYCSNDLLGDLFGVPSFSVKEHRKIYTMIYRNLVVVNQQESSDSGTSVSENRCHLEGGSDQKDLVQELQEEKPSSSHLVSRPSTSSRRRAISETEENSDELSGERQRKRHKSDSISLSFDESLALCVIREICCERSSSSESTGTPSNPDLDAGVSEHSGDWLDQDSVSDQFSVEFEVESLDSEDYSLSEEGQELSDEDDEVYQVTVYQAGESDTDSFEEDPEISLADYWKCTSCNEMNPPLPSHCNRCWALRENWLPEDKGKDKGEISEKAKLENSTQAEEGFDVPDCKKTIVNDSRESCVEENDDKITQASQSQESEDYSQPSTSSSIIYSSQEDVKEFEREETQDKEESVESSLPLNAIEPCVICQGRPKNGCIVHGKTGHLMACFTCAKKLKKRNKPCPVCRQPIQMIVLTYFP

| Compound | CC50, MCF7 (MCF7 breast cancer cells) [µM] | CC50, HeLa [1] | CC50 at 24 h [2] [µM] | CC50 at 24 h [4] [µM] | HC50 at 1 h (RBC hemolysis) [µM] | CC50 at 24 h [5] [µM] | CC50, MM96L (MM96L melanoma cells) [µM] | remaining at 24 h, 50 μM [6] [%] | CC50, HCT116 [7] [µM] | intracellular location, MM96L (MM96L cells) | other results |
| --- | --- | --- | --- | --- | --- | --- | --- | --- | --- | --- | --- |
| APLYKKIIKKLLES-NH2 [PF4P] | >32 | >32 µM | > 32 | > 32 | > 64 | > 32 | >32 |  |  |  | cytotoxic activity against the tested cells [3]: not active against any of the tested cells |
| LQAPLTFEHYWALLTSGGSGGAPLYKKIIKKLLES-NH2 [PF4P_pDI] | >32 | >32 µM | 27.5 ± 2.3 | 17.1 ± 1.6 | > 64 | > 32 | 13.2 ± 0.7 | 60 | 25.5 ± 2.1 |  | inhibition at 0.001 µM (MDM2; read-out: inhibition of F-pDI binding to MDM2): > 50%; inhibition at 0.001 µM (MDMX; read-out: inhibition of F-pDI binding to MDMX): > 50% |
| A488 GCGGPLYKKIIKKLLESIIKKGGXGGSGGLTFEHYWAQLTGGC* (disulfide) [cPF4Pext_pDI-A488] |  |  |  |  |  |  |  |  |  | enter directly into the cell cytoplasm |  |
| LQAPLYKKIIKKLLESGGSGGAPLYKKIIKKLLES-NH2 [PF4PD] | 17.6 ± 2.0 | 17.2 ± 2.2 µM | 13.7 ± 2.2 | 4.3 ± 0.2 | > 64 | 14 ± 0.9 | 1.6 ± 0.1 | 20 | 4.8 ± 0.8 |  | IC50, inhibition of F-pDI:MDM2 interaction (MDM2): did not inhibit; IC50, inhibition of F-pDI:MDMX interaction (MDMX): did not inhibit |
| CQAPLYKKIIKKLLESGGSGGAPLYKKIIKKLLCES* A488 (sidechain bridge or staple) [cPF4PD-A488] |  |  |  |  |  |  |  |  |  | enter directly into the cell cytoplasm | intracellular location, MDA-MB-231 (MDA-MB-231 cells [8]): entry of the labeled peptide into the cytoplasm was observed within two hours; EC50 (MDA-MB-231 cells [9]): 0.16 µM; EC50 (MCF7 cells): 0.65 µM |
| CGGPLYKKIIKKLLESIIKKGGSGGSGGLTFEHYWAQLTGGC-NH2 (disulfide 1-42) [cPF4Pext_pDI] | 18.6 ± 2.0 | ∼32 ± 5 μM | 19.1 ± 0.5 | 7.2 ± 0.3 | > 64 | 4.3 ± 0.4 | 2.5 ± 0.1 |  | 11.7 ± 0.9 |  | IC50 (MDMX): 0.08 µM |
| A488 LQAPLTFEHYWALLTSGGXGGAPLYKKIIKKLLES* [PF4P_pDI-A488] |  |  |  |  |  |  |  |  |  | enter directly into the cell cytoplasm |  |
| CC[C@H](C)[C@@H]1NC(=O)[C@H](CCCCN)NC(=O)[C@H](CCCCN)NC(=O)[C@H](Cc2ccc(O)cc2)NC(=O)[C@H](CC(C)C)NC(=O)[C@@H]2CCCN2C(=O)CNC(=O)CNC(=O)[C@@H](N)CSSC[C@@H](C(=O)N[C@@H](CCC(=O)O)C(=O)N[C@@H](CO)C(N)=O)NC(=O)[C@H](CC(C)C)NC(=O)[C@H](CCCCN)NC(=O)[C@H](CCCCN)NC(=O)[C@H]([C@@H](C)CC)NC(=O)[C@H]([C@@H](C)CC)NC(=O)[C@H](CCCCN)NC(=O)[C@H](CCCCN)NC(=O)[C@H](Cc2ccc(O)cc2)NC(=O)[C@H](CC(C)C)NC(=O)[C@@H]2CCCN2C(=O)[C@H](C)NC(=O)CNC(=O)CNC(=O)[C@H](CO)NC(=O)CNC(=O)CNC(=O)[C@H](CO)NC(=O)[C@H](CCC(=O)O)NC(=O)[C@H](CC(C)C)NC(=O)[C@H](CC(C)C)NC(=O)[C@H](CCCCN)NC(=O)[C@H](CCCCN)NC(=O)[C@H]([C@@H](C)CC)NC1=O [cPF4PD] (H-CGGPLYKKIIKKLLESGGSGGAPLYKKIIKKLCES-NH2; disulfide 1-33) |  |  | > 32 | 9.1 ± 0.7 | > 64 | 9.1 ± 1.3 |  | ~75 |  |  | IC50, inhibition of F-pDI:MDM2 interaction (MDM2): did not inhibit; IC50, inhibition of F-pDI:MDMX interaction (MDMX): did not inhibit |
